This data set deals with MS2 coat protein. Briefly: apparent Kd, MS2 coat protein; higher = weaker binding; RNA-MaP array; FMN 200 µM where present. The procedure, abridged:
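Stalled E. coli RNA polymerase produced the designs on Illumina sequencing-chip clusters. SNAP-549-labelled MS2 coat protein was added from 0.7 or 1.5 nM, doubling to 3 µM, without and then with constant ligand, in 100 mM Tris-HCl pH 7.5, 80 mM KCl, 4 mM MgCl2, BSA, DTT, yeast tRNA and Tween-20. The apparent Kd is the median of filtered per-cluster fits of green signal normalised to red-channel RNA signal and control-cluster median Fmax.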

The mark [1] stands for this setting: designed as: OFF switch for flavin mononucleotide, no ligand.
Where [2] appears, read: ligand present: flavin mononucleotide, designed as: OFF switch for flavin mononucleotide.
The mark [3] stands for this setting: designed as: ON switch for flavin mononucleotide, no ligand.
[4] abbreviates: ligand present: flavin mononucleotide, designed as: ON switch for flavin mononucleotide.

As for “GAUUAACAUGAGGAUCACCCAUGUGAGGAUAUGAACUUGCCCACUUACCCUUUAGAGUUUAGAAGGCGCAUUUC”, the apparent Kd – broadly, the concentration giving half-maximal binding under the conditions of the assay – reads like this: under setting [1], 18.9 nM; under setting [2], 19 nM.

Take “UAAUUACAUGAGGAUCACCCAUGUGAGGAUAUGUCCAUAUUCGGCAAAUCGGAUAUGGACAGAAGGCACACCGG”: the “apparent Kd” value amounted to 56.3 nM under setting [1] and 141 nM under setting [2].

As for “GCGGUACAUGAGGAUCACCCAUGUCAGGAUAUCCGCUGUUUGUCGAUUGGCGGGCGGUGGAGAAGGGACCUCGC”, the “apparent Kd” value by setting is: under setting [1], 80.4 nM; under setting [2], 81.6 nM.

In the case of “GGUGGACAUGAGGAUCACCCAUGUGAGGAUAUCGGCUGGCUAGCGGCGGACGGCUGCUCGAGAAGGCGCAUUGU”, the “apparent Kd” value is, setting by setting: under setting [1], 90.6 nM; under setting [2], 137 nM.

As to “CGCUGUCAUGCAGGAUAUGCAUUGGAUUACAAUGCAGAAGGGCGAUUACAUGAGGAUCACCCAUGUGUAGACAGUGAAGAAGAC”, the “apparent Kd” value runs as follows: under setting [3], 167 nM; under setting [4], 11.9 nM.

“UAAUUGUGAGGAUAUCAGGUGUGCUAGCGUACUGGUACAUCUGAGAAGGCACAUGAGGAUCACCCAUGUUCCUU”: the “apparent Kd” value by setting is: under setting [1], 13.8 nM; under setting [2], 37.6 nM.

In the case of “CCGUUACAUGAGGAUCACCCAUGUGAGGAUAUCGAUGUGACUAGCAGCGUGCGGGACUCGAGAAGGCACUUGGC”, the “apparent Kd” value under setting [1] was 57.8 nM and the “apparent Kd” value under setting [2] stood at 41.5 nM.

As for “GUAGAGUCAGGAUAUACAGAAAGUGGCUGGAAAACAGUGGCACAUGAGGAUCACCCAUGUAGAAGGGACUCUAC”, the “apparent Kd” value is 89.4 nM under setting [1] and 215 nM under setting [2].

On to “AGGCGAGUAGGAUAUGCAUAUUUACAGGAAAGCUGGAUGGUACAUGAGGAUCACCCAUGUAGAAGGGCUCUGAA”, for which the “apparent Kd” value under setting [1] was determined as 18.7 nM and the “apparent Kd” value under setting [2] was 20.7 nM.

For the sequence “AAAGUACAUGAGGAUCACCCAUGUCCCAAUGAAUAAGGAUAUACGAAAAUAAAAUAAAAUGUAGAAGGUAUAAUAG”, the “apparent Kd” value stood at 31.6 nM under setting [3] and 27.2 nM under setting [4].

Regarding “UUAAUGUGAGGAUAUCAGGUGUGCUAGCGUACUGGUACAUCUGAGAAGGCACAUGAGGAUCACCCAUGUUCCUU”, the “apparent Kd” value came out at 16.4 nM under setting [1] and 55.3 nM under setting [2].

With “CUUUUGUGAGGAUAUCAGUAGUAAUAUAAUAGUAUUACUACUGAGAAGGCACAUGAGGAUCACCCAUGUUCCUC”, the “apparent Kd” value amounted to 27.4 nM under setting [1] and 50.3 nM under setting [2].

With “GGAUAGGACAUAGGAUAUACGUGCUAGAGAUACUAGCAAAAUUUCCUCACAUGAGGAUCACCCAUGUAGAAGGCUGUCCUAUCG”, the “apparent Kd” value reads like this: under setting [1], 6.73 nM; under setting [2], 24.5 nM.

In the case of “GACUGCAUGUAAGGAUAUCGACUGGAAUACAGUCGAGAAGGUACAUGAGGAUCACCCAUGUAAUAAGAUCAAUAAUAAGCAGUC”, the “apparent Kd” value under setting [1] came out at 14.9 nM and the “apparent Kd” value under setting [2] was 33.1 nM.

Regarding “UGCGGUAGAGGAUAUACGUAGAACUAGGUUCAUGUAAAACUACAUGAGGAUCACCCAUGUAGAAGGCUAUCGCU”, the “apparent Kd” value runs as follows: under setting [1], 17 nM; under setting [2], 22.4 nM.

As for “GACAUGAGGAUCACCCAUGUCCCUCCAGAAGGCUGGCGCGCGAAACCUAUAUCGGUUCCGGGCACAGAGGAUAUGGGCGGUUGG”, the “apparent Kd” value came to 199 nM under setting [3] and 27.2 nM under setting [4].

Consider “UUUUACAUAGGAUAUAGUUUGUUGUACAUGAGGAUCACCCAUGUUGUUGGUUGUGCUGUUCUAGAAGGAUGUUUCU”, for which the “apparent Kd” value came to 44.4 nM under setting [1] and 33.8 nM under setting [2].

For “CCCGGGCCUGUGAGGAUAUCGGGCCCGAAAGGGCCCGAGAAGGCACAUGAGGAUCACCCAUGUAAGGGUUUGGG”, the “apparent Kd” value is 27.4 nM under setting [1] and 19.7 nM under setting [2].

As for “UAUAUAUAGUAAGGAUAUGUAUUUAUUUAAUAAACAGAAGGUACUGACAUGAGGAUCACCCAUGUUUUAGUGUGGGCAUGUAGA”, the “apparent Kd” value under setting [1] worked out at 79.7 nM and the “apparent Kd” value under setting [2] was found to be 149 nM.

Consider “AAAAAGUGAGGAUAUGCUUUUAUUUAUUAUUAUUAUUAUUUGCAGAAGGCACAUGAGGAUCACCCAUGUAAGAA”, for which the “apparent Kd” value is, setting by setting: under setting [1], 31.7 nM; under setting [2], 24.9 nM.

With “UAUUAUCACGAAGGAUAUGCUUACAUGAGGAUCACCCAUGUAUGUAUAUUGAUCCAGAGUUUUGAGCAGAAGGUCGUGAGUAAA”, the “apparent Kd” value was 41.8 nM under setting [1] and 250 nM under setting [2].

On to “GUCAAGUGAGGAUAUGAUUGUACAGCAGACUAGCGUCUGCAUCAGAAGGCACAUGAGGAUCACCCAUGUUUGUC”, for which the “apparent Kd” value reads like this: under setting [1], 20.6 nM; under setting [2], 17.1 nM.

As to “GUGUACAGAGGAUAUACACGAGUAGUUACGAAAGUAACUACACAUGAGGAUCACCCAUGUAGAAGGCUGUACAC”, the “apparent Kd” value was 25 nM under setting [1] and 30.3 nM under setting [2].

As to “CCGGCUGCUGUGAGGAUAUGCCUGUGCGCCCGCGGGCAGAAGGCACAUGAGGAUCACCCAUGUCCUGCGGUCCC”, the “apparent Kd” value is, setting by setting: under setting [1], 39 nM; under setting [2], 41.2 nM.

Turning to “AUUAUUGACAUAGGAUAUUGUUACAUGAGGAUCACCCAUGUUAUUUGGGAACUAGGAAUAUUUUACAAGAAGGAUGUUGUUAAA”, the “apparent Kd” value amounted to 91 nM under setting [3] and 79.3 nM under setting [4].

Consider “UCAAUUGCGUAGGAUAUACGGGCGCAGGCUAGAGUAGAAGGACGCACAUGAGGAUCACCCAUGUGGGUACCGAU”, for which the “apparent Kd” value was 17.7 nM under setting [1] and 114 nM under setting [2].

Turning to “GUUUUCGCAUGAGGAUAUGCUCGCAUUUCAAGAGCAGAAGGUAUGUCUAUAGACAUGAGGAUCACCCAUGUAUUUAUCAUUGAA”, the “apparent Kd” value reads like this: under setting [3], 273 nM; under setting [4], 118 nM.

As to “UCCUUCUGUUGAGGAUAUGUAAGACAGCGGCCGCUAUGGCAGCACGCUGAUACAGAAGGCAACAUGAGGAUCACCCAUGUUCAA”, the “apparent Kd” value runs as follows: under setting [1], 18.9 nM; under setting [2], 146 nM.

Take “UGAUAGGACAGAGGAUAUACGUGCUGGUGAUACUAGCAAAGUAUCGUGACAUGAGGAUCACCCAUGUAGAAGGCUGUCCUAUCU”: the “apparent Kd” value was determined as 81.1 nM under setting [1] and 27.3 nM under setting [2].

In the case of “GGAUGGACCCAGAAGGGCAGAUUCCGAGGGAUUUGAGAUGAGCGGAUAUGUAGGAUAUGGGUGGACAUGAGGAUCACCCAUGUC”, the “apparent Kd” value came to 231 nM under setting [3] and 46.6 nM under setting [4].

Regarding “UUUAUAUUCAGAGGAUAUUAAUGUAGUAUAAUAUAAGAAGGCUGUUUGUUUUGUAAAGUUAUUAUACAUGAGGAUCACCCAUGU”, the “apparent Kd” value runs as follows: under setting [3], 18.4 nM; under setting [4], 15.5 nM.

For the sequence “UUAUUAAGUGUGAGGAUAUGCUGGUCCUUGGAUCAGCAGAAGGCACAUGAGGAUCACCCAUGUACAUUAUUUUA”, the “apparent Kd” value under setting [1] was determined as 35 nM and the “apparent Kd” value under setting [2] came to 247 nM.

For the sequence “AUAUCCUAGAUAGGAUAUACUGAGGUUGAAUGGGUAGAAGGAUCGUUAGGGUGGACUACAUGAGGAUCACCCAUGUUGUUUAUU”, the “apparent Kd” value by setting is: under setting [3], 213 nM; under setting [4], 208 nM.

On to “ACAACAAAGUGAGGAUAUACAUAAUUCAUAACUGUAGAAGGCACAAACCUCAAUACAUGAGGAUCACCCAUGUUAUAUAUCUAA”, for which the “apparent Kd” value is, setting by setting: under setting [1], 34.8 nM; under setting [2], 38.5 nM.

Regarding “GCAUAGGACAGAGGAUAUACGUGCUAGAGAUACUAGCAAAAUUUCCUCACAUGAGGAUCACCCAUGUAGAAGGCUGUCCUAUCG”, the “apparent Kd” value under setting [1] worked out at 17.6 nM and the “apparent Kd” value under setting [2] is 422 nM.

As for “AAAAGUUGAGGAUAUGGCUAUUUGGACAUGAGGAUCACCCAUGUGUCUAUGGCCCGGGUGCCAGAAGGUGAUUACU”, the “apparent Kd” value runs as follows: under setting [1], 92.2 nM; under setting [2], 94.3 nM.

Turning to “UCAUUUAUCACAGGAUAUAUUAGUAUACAGUUGUUUGGUUAUUACAUAUUAAUAGAAGGGUGGAACAUGAGGAUCACCCAUGUA”, the “apparent Kd” value runs as follows: under setting [3], 616 nM; under setting [4], 282 nM.

For the origin of these results see the EternaBench riboswitch data.
